Laboratory results reported in ChEMBL document CHEMBL3352430, “4-Aminopyridyl-based CYP51 inhibitors as anti-Trypanosoma cruzi drug leads with improved pharmacokinetic profile and in vivo potency” (J Med Chem, 2014).
Activity calls are given as the source filed them. No cut-off for these calls is given here.

Columns and labels:
[1] = Tmax in mouse at 50 mg/kg, po in 20% HP-beta-CD; type: ADME, organism-based; design: dose 50 mg/kg, route oral; details: in vivo
Summary of the method: (§1)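 Female Swiss Webster mice, 8 weeks old, given one oral gavage dose of 50 mg/kg as a 10 mg/mL preparation in the named vehicle (20% HPβCD suspension or 20% Kolliphor). Plasma sampled at about 0.25, 0.5, 1, 2, 4, 6, 8, 12 and 24 h, n = 3 per time point. Protein precipitated with 5 volumes acetonitrile, filtered, then LC-MS/MS. Values are averages of three mice.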

[2] = AUClast in mouse at 50 mg/kg, po in 20% Kolliphor; type: ADME, organism-based; design: time 0 - last, dose 50 mg/kg, route oral; details: plasma; summary of the method: as §1
[3] = Drug uptake in mouse fat at 50 mg/kg, po in 20% HP-beta-CD measured at 8 hrs post dose; type: ADME, organism-based, Adipose tissue; design: dose 50 mg/kg, route oral; details: in vivo
Summary of the method: (§2)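 Female Swiss Webster mice, 8 weeks old, given a single 50 mg/kg oral gavage dose in 20% HPβCD or 20% Kolliphor. Tissues taken from three mice at 2 and 8 h post dose. Homogenized by probe sonication in PBS (1:4 w/v), protein precipitated with acetonitrile, and compound measured by LC-MS/MS in μM.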

[4] = test system: Trypanosoma cruzi; assay: Antitrypanosomal activity against Trypanosoma cruzi Y luc infected in mouse assessed as inhibition of parasitemia at 50 mg/kg, po bid in 20% HP-beta-CD administered for 4 consecutive days starting on day 3 of infection measured on day 7 post infection relative to vehicle-treated control; type: functional, organism-based; design: dose 50 mg/kg
Summary of the method: (§3)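 Female Swiss Webster mice, 8 weeks old, infected ip with 10^5 T. cruzi Y luc trypomastigotes. Only mice with detectable luminescence on day 3 were treated. Compound given by oral gavage bid for four days, as a suspension in 20% HPβCD or a solution in 20% Kolliphor, five mice per group. Vehicle group and benznidazole 50 mg/kg served as controls. On day 7, mice were injected ip with 150 mg/kg d-luciferin and imaged after 5 min under isoflurane. Percent inhibition calculated against untreated mice; two-tailed paired t test.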

[5] = Drug uptake in mouse skeletal muscle at 50 mg/kg, po in 20% Kolliphor measured at 8 hrs post dose; type: ADME, organism-based, Muscle tissue; design: dose 50 mg/kg, route oral; details: in vivo; summary of the method: as §2
[6] = test system: Intestine; assay: Drug uptake in mouse intestine at 50 mg/kg, po in 20% Kolliphor measured at 8 hrs post dose; type: ADME, organism-based; design: dose 50 mg/kg, route oral; details: in vivo; summary of the method: as §2
[7] = Drug uptake in mouse fat at 50 mg/kg, po in 20% Kolliphor measured at 8 hrs post dose; type: ADME, organism-based, Adipose tissue; design: dose 50 mg/kg, route oral; details: in vivo; summary of the method: as §2
[8] = Half life in mouse at 50 mg/kg, po in 20% Kolliphor; type: ADME, organism-based; design: dose 50 mg/kg, route oral; details: in vivo; summary of the method: as §1
[9] = test system: Trypanosoma cruzi; assay: Antitrypanosomal activity against Trypanosoma cruzi amastigotes infected in mouse C2C12 cells after 72 hrs by DAPI staining method; type: functional, organism-based; details: C2C12, 72 h
[10] = biological target: Cytochrome P450 3A4 (Homo sapiens, UniProt P08684); assay: Inhibition of CYP3A4 in human liver microsomes at 1 uM; type: ADME
[11] = test system: Trypanosoma cruzi; assay: Antitrypanosomal activity against Trypanosoma cruzi Y luc infected in mouse assessed as inhibition of parasitemia at 50 mg/kg, po bid in 20% Kolliphor administered for 4 consecutive days starting on day 3 of infection measured on day 7 post infection relative to vehicle-treated control; type: functional; summary of the method: as §3
[12] = Drug uptake in mouse skeletal muscle at 50 mg/kg, po in 20% HP-beta-CD measured at 8 hrs post dose; type: ADME, organism-based, Muscle tissue; design: dose 50 mg/kg, route oral; details: in vivo; summary of the method: as §2
[13] = test system: Trypanosoma cruzi; assay: Antitrypanosomal activity against Trypanosoma cruzi Y luc infected in mouse assessed as inhibition of parasitemia at 25 mg/kg, po bid in 20% Kolliphor administered for 4 consecutive days starting on day 3 of infection measured on day 7 post infection relative to vehicle-treated control; type: functional; summary of the method: as §3
[14] = biological target: Cytochrome P450 2D6 (Homo sapiens, UniProt P10635); assay: Inhibition of CYP2D6 in human liver microsomes at 1 uM; type: ADME
[15] = Cmax in mouse at 50 mg/kg, po in 20% HP-beta-CD; type: ADME, organism-based; design: dose 50 mg/kg, route oral; details: in vivo; summary of the method: as §1
[16] = test system: Mus musculus; assay: Toxicity in mouse assessed as change in appearance at 12.5 to 50 mg/kg, po bid in 20% HP-beta-CD; type: organism-based; design: dose 12.5-50 mg/kg, route oral; details: in vivo
Summary of the method: (§4)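 Mice in the four-day oral treatment study were given compound bid by gavage in 20% HPβCD or 20% Kolliphor. They were watched for weight loss, mobility problems and changes in appearance throughout dosing.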

[17] = test system: Lung; assay: Drug uptake in mouse lung at 50 mg/kg, po in 20% HP-beta-CD measured at 8 hrs post dose; type: ADME, organism-based; design: dose 50 mg/kg, route oral; details: in vivo; summary of the method: as §2
[18] = test system: Intestine; assay: Drug uptake in mouse intestine at 50 mg/kg, po in 20% HP-beta-CD measured at 8 hrs post dose; type: ADME, organism-based; design: dose 50 mg/kg, route oral; details: in vivo; summary of the method: as §2
[19] = test system: Heart; assay: Drug uptake in mouse heart at 50 mg/kg, po in 20% HP-beta-CD measured at 8 hrs post dose; type: ADME, organism-based; design: dose 50 mg/kg, route oral; details: in vivo; summary of the method: as §2
[20] = test system: C2C12; assay: Cytotoxicity against mouse C2C12 cells up to 10 uM; type: cell-based
Summary of the method: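 Mouse C2C12 myoblasts infected with T. cruzi CA-I/72, then exposed at 24 h postinfection to compound at 10 μM down to 5 pM in 5-fold steps for 72 h at 37 °C. Cells fixed in paraformaldehyde, stained with DAPI and scored by automated imaging. Triplicate wells; uninfected and infected untreated wells as controls.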

[21] = test system: Mus musculus; assay: Toxicity in mouse assessed as weight loss at 12.5 to 50 mg/kg, po bid in 20% Kolliphor; type: organism-based; design: dose 12.5-50 mg/kg, route oral; details: in vivo; summary of the method: as §4
[22] = Half life in mouse at 50 mg/kg, po in 20% HP-beta-CD; type: ADME, organism-based; design: dose 50 mg/kg, route oral; details: in vivo; summary of the method: as §1
[23] = Clearance in mouse at 50 mg/kg, po in 20% Kolliphor; type: ADME, organism-based; design: dose 50 mg/kg, route oral; details: in vivo; summary of the method: as §1
[24] = Tmax in mouse at 50 mg/kg, po in 20% Kolliphor; type: ADME, organism-based; design: dose 50 mg/kg, route oral; details: in vivo; summary of the method: as §1
[25] = test system: Liver microsome; assay: Half life in rat liver microsomes; type: ADME
[26] = test system: Mus musculus; assay: Toxicity in mouse assessed as change in appearance at 12.5 to 50 mg/kg, po bid in 20% Kolliphor; type: organism-based; design: dose 12.5-50 mg/kg, route oral; details: in vivo; summary of the method: as §4
[27] = biological target: Sterol 14-alpha demethylase (Trypanosoma cruzi (strain CL Brener), UniProt Q7Z1V1); assay: Binding affinity to Trypanosoma cruzi CYP51 by UV-vis titration method; details: read-out: Kd(app)
[28] = test system: Mus musculus; assay: Toxicity in mouse assessed as mobility issues at 12.5 to 50 mg/kg, po bid in 20% Kolliphor; type: organism-based; design: dose 12.5-50 mg/kg, route oral; details: in vivo; summary of the method: as §4
[29] = test system: Liver microsome; assay: Half life in human liver microsomes; type: ADME
[30] = test system: Trypanosoma cruzi; assay: Antitrypanosomal activity against Trypanosoma cruzi Y luc infected in mouse assessed as inhibition of parasitemia at 25 mg/kg, po bid in 20% HP-beta-CD administered for 4 consecutive days starting on day 3 of infection measured on day 7 post infection relative to vehicle-treated control; type: functional, organism-based; design: dose 25 mg/kg; summary of the method: as §3
[31] = test system: Mus musculus; assay: Toxicity in mouse assessed as mobility issues at 12.5 to 50 mg/kg, po bid in 20% HP-beta-CD; type: organism-based; design: dose 12.5-50 mg/kg, route oral; details: in vivo; summary of the method: as §4
[32] = test system: Liver; assay: Drug uptake in mouse liver at 50 mg/kg, po in 20% HP-beta-CD measured at 8 hrs post dose; type: ADME, organism-based; design: dose 50 mg/kg, route oral; details: in vivo; summary of the method: as §2
[33] = test system: Liver; assay: Half life in mouse liver microsomes; type: ADME
[34] = test system: Heart; assay: Drug uptake in mouse heart at 50 mg/kg, po in 20% Kolliphor measured at 8 hrs post dose; type: ADME, organism-based; design: dose 50 mg/kg, route oral; details: in vivo; summary of the method: as §2
[35] = biological target: T1, Cytochrome P450 1A2 (Homo sapiens, UniProt P05177); assay: Inhibition of CYP1A2 in human liver microsomes at 1 uM; type: ADME
T1 sequence (P05177 whole entry): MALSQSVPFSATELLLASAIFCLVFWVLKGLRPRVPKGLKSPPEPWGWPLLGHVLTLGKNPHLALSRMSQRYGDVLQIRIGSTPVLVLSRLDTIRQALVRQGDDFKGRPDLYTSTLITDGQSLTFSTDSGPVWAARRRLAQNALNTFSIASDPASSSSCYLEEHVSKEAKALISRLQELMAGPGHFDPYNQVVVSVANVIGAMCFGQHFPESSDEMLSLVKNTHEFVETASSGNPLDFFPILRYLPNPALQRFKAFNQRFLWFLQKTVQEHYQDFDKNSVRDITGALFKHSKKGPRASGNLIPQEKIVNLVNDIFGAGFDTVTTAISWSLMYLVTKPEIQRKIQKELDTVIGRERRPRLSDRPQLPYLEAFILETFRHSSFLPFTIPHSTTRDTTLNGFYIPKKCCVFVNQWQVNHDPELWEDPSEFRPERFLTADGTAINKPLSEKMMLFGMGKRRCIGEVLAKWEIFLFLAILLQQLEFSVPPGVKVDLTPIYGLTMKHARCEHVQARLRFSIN

[36] = test system: Liver; assay: Drug uptake in mouse liver at 50 mg/kg, po in 20% Kolliphor measured at 8 hrs post dose; type: ADME, organism-based; design: dose 50 mg/kg, route oral; details: in vivo; summary of the method: as §2
[37] = test system: Mus musculus; assay: AUClast in mouse at 50 mg/kg, po in 20% HP-beta-CD; type: ADME, organism-based, Plasma; design: time 0 - last, dose 50 mg/kg, route oral; details: in vivo; summary of the method: as §1
[38] = test system: Mus musculus; assay: Toxicity in mouse assessed as weight loss at 12.5 to 50 mg/kg, po bid in 20% HP-beta-CD; type: organism-based; design: dose 12.5-50 mg/kg, route oral; details: in vivo; summary of the method: as §4
[39] = biological target: Cytochrome P450 2C9 (Homo sapiens, UniProt P11712); assay: Inhibition of CYP2C9 in human liver microsomes at 1 uM; type: ADME
[40] = Cmax in mouse at 50 mg/kg, po in 20% Kolliphor; type: ADME, organism-based; design: dose 50 mg/kg, route oral; details: in vivo; summary of the method: as §1
[41] = test system: Lung; assay: Drug uptake in mouse lung at 50 mg/kg, po in 20% Kolliphor measured at 8 hrs post dose; type: ADME, organism-based; design: dose 50 mg/kg, route oral; details: in vivo; summary of the method: as §2

Chain of Cytochrome P450 2C9 (P11712 whole entry): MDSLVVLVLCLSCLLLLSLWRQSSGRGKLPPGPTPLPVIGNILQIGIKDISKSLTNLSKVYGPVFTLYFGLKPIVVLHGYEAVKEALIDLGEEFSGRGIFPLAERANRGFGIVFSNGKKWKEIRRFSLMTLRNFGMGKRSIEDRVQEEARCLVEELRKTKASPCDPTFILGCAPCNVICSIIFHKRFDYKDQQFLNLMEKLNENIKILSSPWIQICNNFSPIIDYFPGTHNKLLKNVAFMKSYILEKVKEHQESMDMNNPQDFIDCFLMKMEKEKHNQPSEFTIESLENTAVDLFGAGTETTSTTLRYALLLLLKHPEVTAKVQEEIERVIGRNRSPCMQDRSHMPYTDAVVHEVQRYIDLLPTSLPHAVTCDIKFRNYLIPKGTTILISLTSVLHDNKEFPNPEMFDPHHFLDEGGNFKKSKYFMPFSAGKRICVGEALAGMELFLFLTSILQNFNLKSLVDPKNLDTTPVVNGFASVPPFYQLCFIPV
Chain of Cytochrome P450 2D6 (P10635 whole entry): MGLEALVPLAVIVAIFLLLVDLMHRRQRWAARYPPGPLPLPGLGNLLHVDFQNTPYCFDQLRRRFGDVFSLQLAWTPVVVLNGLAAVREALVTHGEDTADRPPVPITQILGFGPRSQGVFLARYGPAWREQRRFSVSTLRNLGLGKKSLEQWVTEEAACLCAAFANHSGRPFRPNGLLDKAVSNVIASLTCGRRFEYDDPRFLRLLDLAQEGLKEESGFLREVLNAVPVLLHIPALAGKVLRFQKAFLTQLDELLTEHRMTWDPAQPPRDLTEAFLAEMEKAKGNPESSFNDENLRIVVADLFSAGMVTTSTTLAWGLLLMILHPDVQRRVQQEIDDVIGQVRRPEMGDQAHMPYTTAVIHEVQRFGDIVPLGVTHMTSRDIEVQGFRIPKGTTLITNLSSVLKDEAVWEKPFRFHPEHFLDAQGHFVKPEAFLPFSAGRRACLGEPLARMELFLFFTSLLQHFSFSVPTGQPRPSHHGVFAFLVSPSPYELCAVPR
Chain of Sterol 14-alpha demethylase (Q7Z1V1 whole entry): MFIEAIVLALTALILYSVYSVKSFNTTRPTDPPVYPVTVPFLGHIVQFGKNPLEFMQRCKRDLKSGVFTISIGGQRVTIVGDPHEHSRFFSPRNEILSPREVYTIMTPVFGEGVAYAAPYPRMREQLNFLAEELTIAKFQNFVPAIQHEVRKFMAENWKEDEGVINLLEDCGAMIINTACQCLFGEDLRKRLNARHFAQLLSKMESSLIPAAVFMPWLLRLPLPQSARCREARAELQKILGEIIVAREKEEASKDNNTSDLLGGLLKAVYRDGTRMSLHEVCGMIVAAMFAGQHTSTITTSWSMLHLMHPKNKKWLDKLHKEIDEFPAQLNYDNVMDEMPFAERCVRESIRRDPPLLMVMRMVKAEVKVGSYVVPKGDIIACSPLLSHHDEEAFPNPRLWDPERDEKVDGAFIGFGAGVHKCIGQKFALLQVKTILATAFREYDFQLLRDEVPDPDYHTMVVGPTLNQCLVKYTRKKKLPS
Chain of Cytochrome P450 3A4 (P08684 whole entry): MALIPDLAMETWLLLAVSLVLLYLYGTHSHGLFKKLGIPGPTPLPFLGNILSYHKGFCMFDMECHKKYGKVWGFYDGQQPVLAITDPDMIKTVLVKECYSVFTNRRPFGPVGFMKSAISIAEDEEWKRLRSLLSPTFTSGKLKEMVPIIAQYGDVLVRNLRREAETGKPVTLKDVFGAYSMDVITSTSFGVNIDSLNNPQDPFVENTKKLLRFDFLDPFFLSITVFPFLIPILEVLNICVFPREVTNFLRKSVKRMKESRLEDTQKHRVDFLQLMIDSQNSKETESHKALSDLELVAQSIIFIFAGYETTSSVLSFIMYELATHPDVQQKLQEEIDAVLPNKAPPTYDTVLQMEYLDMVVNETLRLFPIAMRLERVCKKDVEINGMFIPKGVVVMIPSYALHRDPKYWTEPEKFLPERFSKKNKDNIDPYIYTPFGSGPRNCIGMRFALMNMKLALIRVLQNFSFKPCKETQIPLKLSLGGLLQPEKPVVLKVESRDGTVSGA

O=C(N[C@H](Cc1c[nH]c2ccccc12)C(=O)Nc1ccncc1)c1ccc(-c2cc(C(F)(F)F)ccc2F)cc1F
Tmax [1]: 2 h | AUC(0-t) [2]: 106 µM·h | Drug uptake [3]: Active | inhibition [4]: Active | Drug uptake [5]: Active | Drug uptake [6]: Active | Drug uptake [7]: Active | half-life [8]: 3.76 h | EC50 [9]: 21 nM | inhibition (INH) [10]: 27% | inhibition in vivo at 50 mg/kg [11]: 91.3% | Drug uptake [12]: Active | inhibition in vivo at 25 mg/kg [13]: 63.3% | inhibition (INH) [14]: 21% | Cmax [15]: 1.02 µM | Activity [16]: Non-toxic | Drug uptake [17]: Active | Drug uptake [18]: Active | Drug uptake [19]: Active | Activity [20]: Non-toxic | Activity [21]: Non-toxic | half-life [22]: 4.87 h | CL/F [23]: 14.1 mL/min/kg | Tmax [24]: 2.33 h | t1/2 [25]: 0.3 h | Activity [26]: Non-toxic | Kd [27]: 12 nM | Activity [28]: Non-toxic | t1/2 [29]: 0.417 h | inhibition [30]: Active | Activity [31]: Non-toxic | Drug uptake [32]: Active | t1/2 [33]: 0.817 h | Drug uptake [34]: Active | inhibition (INH) [35]: -5% | Drug uptake [36]: Active | AUClast [37]: 4.55 µM·h | Activity [38]: Non-toxic | inhibition (INH) [39]: 90% | Cmax [40]: 13.6 µM | Drug uptake [41]: Active
